Assay results as given in ChEMBL document CHEMBL3045596, “Synthesis and herbicidal activity of 12-(aryloxyacyloxyimino)-1,15-pentadecanlactone derivatives” (J Agric Food Chem, 2009).
In brackets after ≈: the same amount, converted by molar mass.

What follows are compounds tested on Lolium arundinaceum (assay: Herbicidal activity against Festuca arundinacea assessed as plant dead at 25 to 32 degC measured after 7 days). Details: L., 168 h.
Format: functional, organism-based
In short: (§1)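 Seedlings grown at 25-32 °C for about 7 days, then thinned to thirty plants per cup at the two-leaf stage. Emulsion (1 mL per cup) applied by Potter spray tower, after which plants were kept at 25-32 °C. Three replicates per concentration.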

With O=C1CCCCCCCCCCC(=NOC(=O)COc2ccc(Cl)cc2Cl)CCCO1 the EC50 was 50.2 µg/mL (≈ 106 µM).

What follows are compounds tested on Oryza sativa (assay: Herbicidal activity against Oryza sativa (rice) assessed as plant dead at 25 to 32 degC measured after 7 days). Details: 168 h.
Format: functional, organism-based
In short: as §1

In the case of O=C1CCCCCCCCCCC(=NOC(=O)COc2ccc(Cl)cc2Cl)CCCO1, the EC50 is reported as 2.5 µg/mL (≈ 5.29 µM).

What follows are compounds tested on Zea mays (assay: Herbicidal activity against Zea mays (maize) assessed as plant dead at 25 to 32 degC measured after 7 days). Details: 168 h.
Format: functional, organism-based
In short: as §1

Work on O=C1CCCCCCCCCCC(=NOC(=O)COc2ccc(Cl)cc2Cl)CCCO1 yielded an EC50 of 0.3 µg/mL (≈ 0.635 µM).

Each compound was assayed on Triticum aestivum (assay: Herbicidal activity against Triticum aestivum L. (wheat) assessed as plant dead at 25 to 32 degC measured after 7 days). Details: 168 h.
Format: functional, organism-based
In short: as §1

O=C1CCCCCCCCCCC(=NOC(=O)COc2ccc(Cl)cc2Cl)CCCO1 was tested, and the EC50 was 38.4 µg/mL (≈ 81.3 µM).

What follows are compounds tested on Glycine max (assay: Herbicidal activity against Glycine max (soybean) assessed as plant dead at 25 to 32 degC measured after 7 days). Details: 168 h.
Format: functional, organism-based
In short: as §1

O=C1CCCCCCCCCCC(=NOC(=O)COc2ccc(Cl)cc2Cl)CCCO1 showed an EC50 of 14.4 µg/mL (≈ 30.5 µM).

The compounds below were run on Vigna radiata var. radiata (assay: Herbicidal activity against Vigna radiata var. radiata assessed as plant dead at 25 to 32 degC measured after 7 days). Details: 168 h.
Format: functional, organism-based
In short: as §1

O=C1CCCCCCCCCCC(=NOC(=O)COc2ccc(Cl)cc2Cl)CCCO1 gave an EC50 of 2.8 µg/mL (≈ 5.93 µM).

Each compound was assayed on Cucumis sativus (assay: Herbicidal activity against Cucumis sativus (cucumber) assessed as plant dead at 25 to 32 degC measured after 7 days). Details: 168 h.
Format: functional, organism-based
In short: as §1

With O=C1CCCCCCCCCCC(=NOC(=O)COc2ccc(Cl)cc2Cl)CCCO1 the EC50 was 1.5 µg/mL (≈ 3.18 µM).

What follows are compounds tested on Amaranthus tricolor (assay: Herbicidal activity against Amaranthus tricolor assessed as plant dead at 25 to 32 degC measured after 7 days). Details: 168 h.
Format: functional, organism-based
In short: as §1

Point of comparison: Cc1cc(OC(C)C(=O)ON=C2CCCCCCCCCCC(=O)OCCC2)ccc1Cl (stereo unspecified), EC50 9.5 µg/mL (≈ 20.4 µM). Against it:
- Cc1cc(Cl)ccc1OCC(=O)O/N=C1/CCCCCCCCCCC(=O)OCCC1 — 1.9-fold higher, 18.2 µg/mL (≈ 40.3 µM)
- Cc1cccc(OC(C)C(=O)ON=C2CCCCCCCCCCC(=O)OCCC2)c1C (stereo unspecified) — 5.2-fold higher, 49.6 µg/mL (≈ 111 µM)
- O=C1CCCCCCCCCCC(=NOC(=O)COc2ccc(Cl)cc2)CCCO1 — 1.9-fold higher, 18.2 µg/mL (≈ 41.6 µM)
- Cc1cc(Cl)ccc1OCC(=O)O/N=C1\CCCCCCCCCCC(=O)OCCC1 — 1.9-fold higher, 18.3 µg/mL (≈ 40.5 µM)
- Cc1ccc(OC(C)C(=O)ON=C2CCCCCCCCCCC(=O)OCCC2)cc1 (stereo unspecified) — 3.8-fold higher, 35.9 µg/mL (≈ 83.2 µM)
- O=C(O)COc1ccc(Cl)cc1Cl [2,4-DICHLOROPHENOXYACETIC ACID] — 12-fold higher, 117 µg/mL (≈ 531 µM)
- O=C1CCCCCCCCCCC(=NOC(=O)COc2ccc(Br)cc2Cl)CCCO1 — 1.8-fold higher, 16.9 µg/mL (≈ 32.7 µM)
- O=C1CCCCCCCCCC/C(=N\OC(=O)COc2ccc(Cl)cc2)CCCO1 — 1.7-fold higher, 15.7 µg/mL (≈ 35.8 µM)
- Cc1ccccc1OCC(=O)ON=C1CCCCCCCCCCC(=O)OCCC1 — 12-fold higher, 117 µg/mL (≈ 281 µM)
- O=C1CCCCCCCCCCC(=NOC(=O)COc2ccccc2Cl)CCCO1 — 3.2-fold higher, 30.6 µg/mL (≈ 69.9 µM)
- CC1CCC(=NOC(=O)COc2ccc(Cl)cc2)CCCCCCCCCCC(=O)O1 (stereo unspecified) — within 1.5-fold, 12.4 µg/mL (≈ 27.4 µM)
- Cc1cc(Cl)ccc1OCC(=O)ON=C1CCCCCCCCCCC(=O)OCCC1 — 2.1-fold higher, 19.6 µg/mL (≈ 43.4 µM)
- Cc1ccc(OCC(=O)ON=C2CCCCCCCCCCC(=O)OCCC2)cc1 — 5.8-fold higher, 55.4 µg/mL (≈ 133 µM)
- CC(C)(Oc1ccccc1)C(=O)ON=C1CCCCCCCCCCC(=O)OCCC1 — 3.6-fold higher, 34.6 µg/mL (≈ 80.2 µM)
- CC(Oc1cccc(Cl)c1)C(=O)ON=C1CCCCCCCCCCC(=O)OCCC1 (stereo unspecified) — 2.6-fold higher, 25.1 µg/mL (≈ 55.5 µM)
- CC(Oc1ccccc1Cl)C(=O)ON=C1CCCCCCCCCCC(=O)OCCC1 (stereo unspecified) — 1.9-fold higher, 18 µg/mL (≈ 39.8 µM)
- Cc1cccc(OCC(=O)ON=C2CCCCCCCCCCC(=O)OCCC2)c1C — 5.5-fold higher, 52.4 µg/mL (≈ 121 µM)
- CC(C)(Oc1ccc(Cl)cc1)C(=O)ON=C1CCCCCCCCCCC(=O)OCCC1 — 4.9-fold higher, 46.5 µg/mL (≈ 99.8 µM)
- O=C1CCCCCCCCCCC(=NOC(=O)COc2ccccc2)CCCO1 — 7.7-fold higher, 73.2 µg/mL (≈ 181 µM)
- O=C1CCCCCCCCCCC(=NOC(=O)COc2cccc(Cl)c2)CCCO1 — 2.5-fold higher, 23.8 µg/mL (≈ 54.3 µM)
- Cc1cc(Cl)ccc1OCC(=O)ON=C1CCCCCCCCCCC(=O)OC(C)CC1 (stereo unspecified) — within 1.5-fold, 8 µg/mL (≈ 17.2 µM)
- CC1CCC(=NOC(=O)COc2ccc(Br)cc2Cl)CCCCCCCCCCC(=O)O1 (stereo unspecified) — 1.5-fold higher, 14.4 µg/mL (≈ 27.1 µM)
- CC1CCC(=NOC(=O)C(C)Oc2ccc(Cl)cc2)CCCCCCCCCCC(=O)O1 (stereo unspecified) — 2-fold lower, 4.8 µg/mL (≈ 10.3 µM)
- Cc1cc(OC(C)(C)C(=O)ON=C2CCCCCCCCCCC(=O)OCCC2)ccc1Cl — 5.3-fold higher, 50.1 µg/mL (≈ 104 µM)
- O=C1CCCCCCCCCC/C(=N\OC(=O)COc2ccc(Br)cc2Cl)CCCO1 — 1.5-fold higher, 14.4 µg/mL (≈ 27.9 µM)
- CC(Oc1ccc(Cl)cc1Cl)C(=O)ON=C1CCCCCCCCCCC(=O)OCCC1 (stereo unspecified) — within 1.5-fold, 13.5 µg/mL (≈ 27.8 µM)
- COC(=O)c1ccccc1S(=O)(=O)NC(=O)N(C)c1nc(C)nc(OC)n1 [TRIBENURON METHYL] — 2.4-fold higher, 22.4 µg/mL (≈ 56.7 µM)
- O=C1CCCCCCCCCCC(=NOC(=O)COc2cccc([N+](=O)[O-])c2)CCCO1 — 8.5-fold higher, 80.9 µg/mL (≈ 180 µM)
- Cc1ccc(OCC(=O)ON=C2CCCCCCCCCCC(=O)OCCC2)cc1C — 5.8-fold higher, 55.4 µg/mL (≈ 128 µM)
- COc1ccc(OCC(=O)ON=C2CCCCCCCCCCC(=O)OCCC2)cc1 — 5.1-fold higher, 48.8 µg/mL (≈ 113 µM)
- CC1CCC(=NOC(=O)COc2ccc(Cl)cc2Cl)CCCCCCCCCCC(=O)O1 (stereo unspecified) — within 1.5-fold, 8.2 µg/mL (≈ 16.9 µM)
- O=C1CCCCCCCCCC/C(=N/OC(=O)COc2ccc(Cl)cc2)CCCO1 — 1.7-fold higher, 16.3 µg/mL (≈ 37.2 µM)
- Cc1ccc(OC(C)(C)C(=O)ON=C2CCCCCCCCCCC(=O)OCCC2)cc1 — 5.8-fold higher, 55.4 µg/mL (≈ 124 µM)
- O=C1CCCCCCCCCCC(=NOC(=O)COc2ccc(Cl)cc2Cl)CCCO1 — within 1.5-fold, 7.7 µg/mL (≈ 16.3 µM)
- CC(Oc1ccc(Cl)cc1)C(=O)ON=C1CCCCCCCCCCC(=O)OCCC1 (stereo unspecified) — 1.9-fold higher, 17.8 µg/mL (≈ 39.4 µM)
- O=C1CCCCCCCCCC/C(=N/OC(=O)COc2ccc(Br)cc2Cl)CCCO1 — 1.5-fold higher, 14.7 µg/mL (≈ 28.4 µM)
- CC(Oc1ccccc1)C(=O)ON=C1CCCCCCCCCCC(=O)OCCC1 (stereo unspecified) — 2.4-fold higher, 22.4 µg/mL (≈ 53.6 µM)
- Cc1cc(OCC(=O)ON=C2CCCCCCCCCCC(=O)OC(C)CC2)ccc1Cl (stereo unspecified) — 2.8-fold lower, 3.4 µg/mL (≈ 7.3 µM)
